Activity calls are given as the source filed them.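 Rule for the calls, unless noted: active = inhibition at or above 50% at 10 µM; inactive = inhibition below 50%.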
Assays:
[1] = inhibitors of TNFa-induced NFkB p65 translocation, primary screen, imaging, HUVEC, MLSMR starter and 10KST1 sets (AID 438;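 active = inhibition above 20% together with a positive visual image hit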;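 note: compound added about 3h40 before a 20 min TNFalpha stimulation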;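 for inhibition: signal is the nuclear over cytoplasmic p65 intensity ratio per well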); conditions: HUVEC TNFa-induced p65 nuclear translocation; cell count: measured here: nuclei count (cytotoxicity indicator), at 2.08 µM; inhibition: at 2 µM, stronger effect = higher value, 0% TNFa-plus-vehicle, 100% no-TNFa wells
[2] = reduction of polyQ htt aggregates in cells – imaging, exon1htt(103Q)mCFP cells, high-content imaging, primary screen (AID 483;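 active = visual image review flags a hit and inhibition of aggregation exceeds 20%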;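 note: compound exposure lasted 3 days before fixation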;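 for nuclei count: percent of the per-plate median nuclei count of sample wells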); conditions: exon1htt(103Q)mCFP cell line, aggregate imaging, at 2 µM; inhibition of aggregation: stronger effect = higher value; nuclei count: measured here: cell count, toxicity
[3] = endothelial E-selectin expression blockers – imaging, HUVEC, immunofluorescence, MLSMR starter and 10KST1 sets, primary screen (AID 487;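 active = visually confirmed hit in the image check and inhibition above 20%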;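 for inhibition: signal is fraction of cell area covered by stained E-selectin grains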;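 for nuclei count: 100% = median nuclei count of all wells on the same plate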); conditions: HUVEC TNFalpha-induced E-selectin immunofluorescence imaging, at 2 µM; inhibition: stronger effect = higher value; nuclei count: measured here: cell number, toxicity
[4] = target: Voltage-gated potassium channel subunit beta-2 (Rattus norvegicus) (UniProt P62483); experiment: inhibitors of rat Kvbeta2 reductase activity – biochemical, NADPH fluorescence, primary screen (AID 622;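 active = fluorescence slope higher than the sample average by over 3 SD, cut at about -0.22 in these data, passing the limit was not always enough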;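 note: slope of raw intensity against log time taken from 70 to 1610 s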); conditions: recombinant KvBeta, 4-cyanobenzaldehyde reduction, at 10 µM, stronger effect = higher value
Chain of Voltage-gated potassium channel subunit beta-2 (Rattus norvegicus) (P62483 whole entry, looked up): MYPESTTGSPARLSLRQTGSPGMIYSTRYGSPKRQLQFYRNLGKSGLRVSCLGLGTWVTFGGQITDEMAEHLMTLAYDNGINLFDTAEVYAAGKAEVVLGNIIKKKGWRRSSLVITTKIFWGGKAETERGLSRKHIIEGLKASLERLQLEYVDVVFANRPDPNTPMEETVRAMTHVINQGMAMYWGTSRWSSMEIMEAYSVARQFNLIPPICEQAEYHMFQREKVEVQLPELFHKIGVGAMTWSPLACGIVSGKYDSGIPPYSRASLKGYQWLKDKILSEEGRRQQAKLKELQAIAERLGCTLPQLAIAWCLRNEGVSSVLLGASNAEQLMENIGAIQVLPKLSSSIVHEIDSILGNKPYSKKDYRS

[5] = target: Voltage-gated potassium channel subunit beta-2 (Rattus norvegicus) (UniProt P62483); experiment: enhancers of rat Kvbeta2 NADPH turnover – biochemical, NADPH fluorescence, primary screen (AID 623;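 active = NADPH fluorescence slope more negative than the mean of all samples by about 3 SD, 99.7% confidence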;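 note: fluorescence intensity change per second fitted from 20 to 320 s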); conditions: Recombinant KvBeta, NADPH fluorescence decrease slope, 10 min; at 10 µM; stronger effect = lower value
[6] = target: Muscarinic acetylcholine receptor M4 (Homo sapiens) (UniProt P08173); experiment: M4-linked GIRK flux change, two-sided – cell-based, HEK293 M4/GIRK, thallium flux, BTC-AM, M4 allosteric agonist project, primary screen (AID 625;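 active = fluorescence slope after compound addition differing from the mean of all tested samples at 99.7% confidence, mostly higher but some lower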;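 note: thallium influx through GIRK channels coupled to M4 in HEK293 cells with BTC-AM dye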); conditions: at 10 µM, actives lie on both sides
Chain of Muscarinic acetylcholine receptor M4 (Homo sapiens) (P08173 whole entry, looked up): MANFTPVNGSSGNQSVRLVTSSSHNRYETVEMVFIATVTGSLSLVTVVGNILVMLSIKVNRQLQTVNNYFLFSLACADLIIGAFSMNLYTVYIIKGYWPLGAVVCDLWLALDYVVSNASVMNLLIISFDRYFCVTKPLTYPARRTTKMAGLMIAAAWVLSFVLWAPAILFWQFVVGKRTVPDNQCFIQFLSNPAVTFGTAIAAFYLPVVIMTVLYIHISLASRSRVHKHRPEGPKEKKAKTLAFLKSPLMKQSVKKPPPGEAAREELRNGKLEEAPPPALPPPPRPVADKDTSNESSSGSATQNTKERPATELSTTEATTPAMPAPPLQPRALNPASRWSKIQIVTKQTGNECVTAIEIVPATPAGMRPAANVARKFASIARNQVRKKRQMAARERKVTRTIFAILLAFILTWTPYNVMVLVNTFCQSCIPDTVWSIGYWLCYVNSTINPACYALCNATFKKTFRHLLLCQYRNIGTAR
Method in brief: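 Material: HEK293 cells with M4 receptor and GIRK channels; Times: cells overnight at 37 °C, BTC-AM loading 1 h, reads 2 min total; Technique: kinetic BTC-AM fluorescence sampled at 1 Hz, 10 s pre-addition baseline; Read-out basis: slope over 15–24 s of trace normalized to starting intensity; Controls: carbachol positive, DMSO negative.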

[7] = blockers of RIG-like receptor reporter activation – cell-based, Sendai virus stimulus, luciferase, 10K MLSCN set, TLR/RLR signaling modifier project, primary screen (AID 602276); conditions: HEK293 RL24 IRF3 luciferase reporter, at 10 µM, stronger effect = higher value;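 note: firefly luciferase from ISG56 promoter only with Renilla not read in this screen; 0% = Sendai virus plus DMSO and 100% = medium plus DMSO without virus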
[8] = TLR3 IRF3 reporter activation blockers – cell-based, poly I:C stimulus, luciferase, 10K MLSCN set, primary screen (AID 602277;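 active = inhibition of the reporter signal at or above 50%; inactive = inhibition below 50%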); conditions: HEK293-TLR3 RL24 IRF3 luciferase reporter, at 10 µM, stronger effect = higher value

SMILES | cell count [1] | inhibition [1] | inhibition of aggregation [2] | nuclei count [2] | inhibition [3] | nuclei count [3] | fluorescence slope [4] | NADPH fluorescence slope [5] | fluorescence slope [6] | inhibition [7] | inhibition [8]
CCc1ccc2c(CN(CC)Cc3nc4ccccc4c(=O)[nH]3)cc(=O)oc2c1 | 530 | 1.4% (inactive) | 2% (inactive) | 114% | -23.3% (inactive) | 107% | -0.57 (inactive) | 5.5e-06 (inactive) | 0.00486 (inactive) | 17.1% (inactive) | 26.9% (inactive)
CCOC(=O)CSC1=Nc2ccccc2C2=NC(CC(=O)NCc3ccc(OC)cc3)C(=O)N12 (stereo unspecified) | 463 | -13.6% (inactive) | -2.2% (inactive) | 64.2% | -23.1% (inactive) | 91.7% | -0.476 (inactive) | -8e-06 (inactive) | 0.00508 (inactive) | 10.6% (inactive) | 20.5% (inactive)
CN(C)C(=O)CN(c1ccc(F)c(Cl)c1)S(C)(=O)=O | 352 | -2.1% (inactive) | -0.4% (inactive) | 104% | 5.1% (inactive) | 109% | -0.56 (inactive) | -8.3e-05 (inactive) | 0.00357 (inactive) | 1.05% (inactive) | 9.43% (inactive)
O=c1oc2ccccc2n1CCn1c2ccccc2c2nc3ccccc3nc21 | 714 | -7.8% (inactive) | -10.6% (inactive) | 103% | -9.3% (inactive) | 109% | -0.273 (inactive) | -1.3e-05 (inactive) | 0.00487 (inactive) | -5.18% (inactive) | 9.99% (inactive)
Cc1ccc(Cn2nnc3c(=O)[nH]c(C4CCN(C(=O)c5cccs5)CC4)nc32)cc1 | 430 | 5.1% (inactive) | -16.4% (inactive) | 106% | -71.2% (inactive) | 109% | -0.546 (inactive) | 1.3e-05 (inactive) | 0.00572 (inactive) | 5.84% (inactive) | 10.8% (inactive)
CC1(C)CC(=O)C(C=NCCO)=C(O)C1 | 416 | -1.8% (inactive) | 57% (active) | 23.4% | -45.4% (inactive) | 123% | -0.243 (inactive) | -2.1e-05 (inactive) | 0.00793 (inactive) | 21.7% (inactive) | -0.595% (inactive)
CCn1c(COc2cccc3ccccc23)nnc1SCC(N)=O | 436 | 9.4% (inactive) | -3.1% (inactive) | 99.6% | -0.1% (inactive) | 124% | -0.524 (inactive) | -6.7e-05 (inactive) | 0.00477 (inactive) | 12.9% (inactive) | 19.7% (inactive)
CSc1ccccc1NS(=O)(=O)c1ccccc1 | 558 | -1% (inactive) | -14.6% (inactive) | 96.9% | -8.2% (inactive) | 105% | -0.454 (inactive) | 1.4e-05 (inactive) | 0.00445 (inactive) | 13% (inactive) | 12.9% (inactive)
COc1ccc(C)cc1-n1nnnc1SCC(=O)NC(=O)NCc1ccco1 | 180 | -9.6% (inactive) | 25% (inactive) | 65.2% | 8.9% (inactive) | 90.6% | -0.57 (inactive) | -1.3e-05 (inactive) | 0.00596 (inactive) | 16.7% (inactive) | 16% (inactive)
CC1(C)Cc2noc(N)c2C(C)(C)N1O | 762 | -11.6% (inactive) | -36.8% (inactive) | 118% | -81.1% (inactive) | 110% | -0.39 (inactive) | 4.7e-05 (inactive) | 0.00626 (inactive) | 13.8% (inactive) | 22.1% (inactive)
Cc1nc2sc3c(c2c(=O)o1)CCC3 | 619 | 2.1% (inactive) | -0.2% (inactive) | 108% | 0.3% (inactive) | 93.8% | -0.511 (inactive) | -0.000121 (inactive) | 0.00356 (inactive) | 16.2% (inactive) | 22.8% (inactive)
O=C(NCc1ccco1)C1CCN(C(=O)c2cc3sccc3n2Cc2ccc(F)cc2)CC1 | 571 | -16.7% (inactive) | -0.6% (inactive) | 122% | -27.8% (inactive) | 101% | -0.381 (inactive) | -4.5e-05 (inactive) | 0.00956 (inactive) | 17.8% (inactive) | 27.2% (inactive)
CC1C(c2ccccc2)N(C)CCC12NC(=O)NC2=O (stereo unspecified) | 315 | -0.8% (inactive) | -12.3% (inactive) | 108% | -43% (inactive) | 135% | -0.397 (inactive) | 6.4e-05 (inactive) | 0.00604 (inactive) | -0.144% (inactive) | 3.49% (inactive)
O=C(CN1CCOCC1)N1CCN(C(=O)CN2CCOCC2)CC1 | 557 | -51% (inactive) | -14% (inactive) | 120% | -63.9% (inactive) | 120% | -0.468 (inactive) | 9.6e-05 (inactive) | 0.00604 (inactive) | 12.4% (inactive) | 17.7% (inactive)
O=C1NC(=O)C2(CCC(C(=O)O)C2)N1 (stereo unspecified) | 557 | -17.5% (inactive) | -0.1% (inactive) | 100% | -72.3% (inactive) | 119% | -0.408 (inactive) | 3.7e-05 (inactive) | 0.00541 (inactive) | 13.2% (inactive) | 17.5% (inactive)
Cc1occc1C(=O)Nc1cccnc1 | 537 | -21.3% (inactive) | -33.6% (inactive) | 108% | -9.9% (inactive) | 84.1% | -0.538 (inactive) | -4.1e-05 (inactive) | 0.00413 (inactive) | 18.2% (inactive) | 7.63% (inactive)
COc1ccccc1C(O)P(=O)(OC(C)C)c1ccc(N(C)C)cc1 (stereo unspecified) | 665 | -3.9% (inactive) | 6.1% (inactive) | 122% | 0% (inactive) | 106% | -0.553 (inactive) | 2.2e-06 (inactive) | 0.00553 (inactive) | 7.42% (inactive) | 11% (inactive)
COc1cc(NS(=O)(=O)c2cccc3nsnc23)c(C(=O)O)cc1OC | 296 | -6% (inactive) | -7.8% (inactive) | 95.9% | 5.3% (inactive) | 136% | -0.575 (inactive) | -4.3e-05 (inactive) | 0.00636 (inactive) | 14.8% (inactive) | 17.5% (inactive)
Cn1nnnc1SCC(=O)Nc1ccccc1C(=O)NCc1ccccc1 | 368 | 7.2% (inactive) | 0.2% (inactive) | 98.6% | -74.8% (inactive) | 124% | -0.275 (inactive) | -2.2e-05 (inactive) | 0.00734 (inactive) | -6.6% (inactive) | -17.1% (inactive)
COCCOC(=O)C1=C(C)N=c2s/c(=C\c3cccs3)c(=O)n2C1c1cccs1 (stereo unspecified) | 331 | -4.7% (inactive) | -47% (inactive) | 98.1% | -148% (inactive) | 110% | -0.251 (inactive) | -1.4e-05 (inactive) | 0.00423 (inactive) | -5.37% (inactive) | -16.7% (inactive)
Cc1nc2cccc(C(=O)NC3CCCCC3)c2o1 | 369 | 6.8% (inactive) | -19.6% (inactive) | 53.7% | -67.3% (inactive) | 102% | -0.416 (inactive) | -1.2e-05 (inactive) | 0.00546 (inactive) | 10.4% (inactive) | 13.1% (inactive)
CSc1n[nH]c(NCc2ccccc2)n1 | 278 | 0.2% (inactive) | 10.1% (inactive) | 70.6% | -70.1% (inactive) | 119% | -0.482 (inactive) | -1.9e-05 (inactive) | 0.00548 (inactive) | 6.09% (inactive) | -2.54% (inactive)
Cc1nnc2ccc(N3CCC4(CC3)OCCO4)nn12 | 538 | -21% (inactive) | 9.6% (inactive) | 112% | -83% (inactive) | 117% | -0.322 (inactive) | -3.3e-05 (inactive) | 0.00635 (inactive) | 12.5% (inactive) | 8.72% (inactive)
CN(C)CCSc1nnc2sc3ccccc3n12 | 599 | -5% (inactive) | -2.2% (inactive) | 105% | -71.5% (inactive) | 110% | -0.477 (inactive) | -5.9e-05 (inactive) | 0.00534 (inactive) | -0.357% (inactive) | 12.6% (inactive)
CC1(C)Cc2nc3oc4c(N(CCO)Cc5ccccc5)ncnc4c3cc2CO1 | 558 | 6.7% (inactive) | -1.1% (inactive) | 101% | -29.7% (inactive) | 122% | -0.27 (inactive) | -1.6e-05 (inactive) | 0.0057 (inactive) | -1.42% (inactive) | 5.17% (inactive)
CCCn1nc(NS(=O)(=O)c2ccccc2)c2cc3ccccc3nc21 | 468 | -3.8% (inactive) | -8.5% (inactive) | 110% | 12% (inactive) | 102% | -0.598 (inactive) | 2.9e-05 (inactive) | 0.00512 (inactive) | 6.34% (inactive) | 14.1% (inactive)

— PubChem BioAssay
